Screening results from PubChem.
MrgX1 PAM = human MrgX1 positive allosteric modulation, primary screen. AID 588675. MrgX1-HEK293, Fluo-4 calcium flux, FDSS; hits give high values. Q96LB2. 310,000 tested, 0.63% active. B-score at 10 µM;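 active = plate-corrected calcium response at least 3 library SD above typical, normal starting fluorescence, not activating the receptor alone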;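 note: compound read alongside a low EC10 to EC30 dose of BAM8-22 agonist; peak minus trough fluorescence over baseline measured at the second addition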
Target sequence (Q96LB2 whole entry, looked up): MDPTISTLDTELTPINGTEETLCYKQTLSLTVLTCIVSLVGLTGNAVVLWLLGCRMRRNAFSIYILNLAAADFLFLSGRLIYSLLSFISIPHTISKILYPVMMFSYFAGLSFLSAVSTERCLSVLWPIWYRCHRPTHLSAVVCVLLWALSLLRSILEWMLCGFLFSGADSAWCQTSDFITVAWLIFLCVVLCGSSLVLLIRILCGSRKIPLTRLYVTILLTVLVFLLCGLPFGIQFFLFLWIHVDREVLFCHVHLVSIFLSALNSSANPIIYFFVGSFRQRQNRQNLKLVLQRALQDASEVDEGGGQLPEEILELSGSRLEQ
MrgX1 agonist = activates human MrgX1 receptor signaling. Q96LB2. MrgX1-HEK293 cells, Fluo-4 calcium fluorescence, agonist mode; hits give high values. B-score at 10 µM. 310,000 tested, 0.44% active;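 active = calcium response B-score plate-corrected fluorescence ratio at least 3 library SD, with starting fluorescence B-score inside 5 SD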
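Material: HEK293 cells stably expressing human MrgX1 receptor | Quantity: 15,000 cells per well | Times: Cells plated overnight, dye loaded 0.5 h 37 °C, 0.5 h room temperature | Measured by: Kinetic Fluo-4 NW fluorescence of intracellular calcium | Control set: Positive and negative controls per plate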
MrgX1 antagonist = blocks BAM8-22 activation of human MrgX1 receptor; Q96LB2; MRGX1-HEK293 calcium flux, Fluo-4, BAM8-22 antagonism; hits give low values; B-score at 10 µM; 310,000 tested, 1.3% active; AID 588676;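 active = calcium-response B-score plate-corrected more than 3 library SD below zero, starting fluorescence within 5 deviations, no agonist response on first addition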;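 note: peak minus trough fluorescence over baseline after final BAM8-22 challenge near maximal dose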
RGS4 inh = inhibitors of human RGS4 | P49798 | HEK293 M3R/RGS4 inducible, Fluo-4 calcium flux; hits give high values; triggered by carbachol at its EC20 | B-score at 10 µM | 310,000 tested, 0.45% active | AID 463165;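 active = B-score, a plate-corrected calcium signal, over three deviations above library mean, with baseline fluorescence within five deviations of library mean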;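 note: RGS4 expression induced by doxycycline in cells with stable M3 receptor; B-score is computed from the integrated fluorescence ratio over baseline after carbachol; higher B-score means a larger calcium signal and so more RGS4 inhibition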
Target sequence (P49798 whole entry, looked up): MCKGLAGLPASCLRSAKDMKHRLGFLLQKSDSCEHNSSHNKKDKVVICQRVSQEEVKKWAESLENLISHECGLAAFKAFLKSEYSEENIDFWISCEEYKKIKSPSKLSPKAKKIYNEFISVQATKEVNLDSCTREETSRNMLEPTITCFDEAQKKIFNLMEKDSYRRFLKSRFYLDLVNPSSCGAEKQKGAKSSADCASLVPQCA
RGS4 pot = potentiators or activators of RGS4. HEK293 M3R/inducible RGS4, carbachol calcium flux Fluo4; hits give low values. B-score at 10 µM. 310,000 tested, 0.92% active. AID 463111;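 active = B-score of the integrated calcium signal more than 4 SD below the library mean, with starting fluorescence not abnormally high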;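 note: negative B-score means reduced calcium response which marks RGS4 activation or potentiation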
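test system = HEK293 cells with stable M3R and inducible RGS4 | schedule = recording 10 s baseline at 1 Hz, 100 s post-agonist | technique = Fluo4-AM (2 µM) calcium-flux fluorescence, kinetic read | measure = Agonist-evoked peak-minus-minimum fluorescence over baseline, integrated ratio, B score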
MrgX1 ag reconf = confirmation of human MrgX1 receptor agonists; shares compounds with MrgX1 agonist; MrgX1-HEK293, Fluo-4 calcium fluorescence, FDSS; activation, % at 10 µM; 600 tested, 78% active; AID 602412;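 active = calcium signal rise, corrected for plate position, at least 3 library SD high, with starting brightness within 5 such deviations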
HEK293 Ca flux = MrgX1 antagonist counter-screen hit in parental HEK293 cells; shares compounds with MrgX1 antagonist; Fluo-4 calcium fluorescence, FDSS; 4,000 tested, 2% active; fluorescence ratio F(max-min)/F0 at 10 µM;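 active = duplicate-averaged calcium fluorescence ratio at least three times the standard deviation of buffer wells, a nonspecific response in parental cells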
HEK293 Ca counter = activity in parental HEK293 cells without MrgX1 | shares compounds with MrgX1 antagonist | parental HEK293 calcium flux, Fluo-4 fluorescence ratio; hits give high values | fluorescence ratio F(max-min)/F0 at 10 µM | 4,000 tested, 0.4% active | AID 624114;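 active = calcium fluorescence ratio, averaged over duplicates, at least 3 SD of the buffer-well ratio, meaning a nonspecific response in receptor-free cells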;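 note: untransfected parental HEK293 lacking MrgX1 used as counterscreen for MrgX1 allosteric activators; fluorescence change taken during the second addition on a kinetic imager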
HEK293 Ca cntr2 = activity in parental HEK293 cells lacking MrgX1 receptor | shares compounds with MrgX1 antagonist | Fluo-4 calcium fluorescence (FDSS); hits give high values | fluorescence ratio F(max-min)/F0 at 10 µM | 4,000 tested, 8.7% active | AID 624115;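 active = calcium fluorescence ratio at least three times the spread of buffer wells, meaning a non-specific response in parental cells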
An asterisk follows results filed as active; i = inactive; · = not tested or not shown. In the library only some 3.5% were active in any assay of this set; here they are far more common.

SMILES | MrgX1 PAM | MrgX1 agonist | MrgX1 antagonist | RGS4 inh | RGS4 pot | MrgX1 ag reconf | HEK293 Ca flux | HEK293 Ca counter | HEK293 Ca cntr2
COc1ccc(CCNC(=O)C2CCN(C(=O)c3ccc(C(C)(C)C)cc3)CC2)cc1 | i | i | i | i | i | · | · | · | ·
O=C(NCC1CCCO1)c1sc(=S)n2c1[nH]c(=O)c1ccc(C(=O)N3CCCCC3)cc12 (stereo not drawn) | i | i | i | i | i | · | · | · | ·
Cc1cccc(C)c1NC(=O)C(=O)NCCc1c[nH]c2ccccc12 | i | 41* | i | i | i | i | i | 49* | i
O=C(Nc1ccc(Cl)cn1)c1ccc([N+](=O)[O-])o1 | · | · | · | i | i | · | · | · | ·
Cc1[nH]n(-c2ccccc2)c(=O)c1C(=O)c1ccc(Cl)cc1 | i | 37* | i | i | i | 116%* | i | i | i
O=C1c2ccccc2NC(c2ccc(Cl)cc2Cl)N1O (stereo not drawn) | i | i | i | i | i | · | · | · | ·
COCC(=O)Nc1cc(Cl)ccc1C | i | i | i | i | i | · | · | · | ·
O=C(N/N=C/c1ccc(F)cc1)c1cc(-c2ccco2)nc2ccccc12 | i | i | i | i | i | · | · | · | ·
CCCOc1ccc(C(=O)NNC(=S)NC(=O)c2ccco2)cc1 | i | 146* | i | i | i | 661%* | i | i | 127*
Cc1cc(Nc2ccc(Cl)cc2)nc(N)n1 | i | 35* | i | i | i | 207%* | i | i | i
Cc1nc(SCC(=O)O)c2oc3ccccc3c2n1 | i | i | i | i | i | · | · | · | ·
CC(=O)Nc1cccc(OC(=O)c2ccoc2C)c1 | i | 33* | i | i | i | 128%* | i | i | 46*
Cc1ccnc(NC(=O)C2CCCN(S(=O)(=O)c3ccc4[nH]c(=O)ccc4c3)C2)c1 (stereo not drawn) | i | i | i | i | i | · | · | · | ·
O=S(=O)(Nc1cccc(-c2ccc3nncn3n2)c1)c1cccc(F)c1 | i | 37* | i | i | i | 177%* | i | i | i
CCCc1[nH]n(-c2nc3ccccc3s2)c(=O)c1C=NCC1CCCO1 (stereo not drawn) | i | 51* | i | i | i | 187%* | i | i | i
CCOC(=O)c1c(NC(=O)c2ccccc2C(=O)O)sc2c1CCCC2 | i | 34* | i | i | i | 192%* | i | i | i
COc1ccc(-c2csc(NC(=O)CN3C(=O)C4CCCCC4C3=O)n2)cc1OC (stereo not drawn) | i | 30* | i | i | i | i | i | i | i
COc1ccc(-c2csc(NC(=O)CSCc3c(C)noc3C)n2)cc1OC | i | 44* | i | i | i | i | i | i | i
CC(C)CCNc1nc(-c2ccco2)c2c(c1C#N)CCCC2 | i | 27* | i | i | i | i | i | i | i
O=[N+]([O-])c1cc([N+](=O)[O-])c(Oc2c(F)cccc2F)cc1NN1CCCCC1 | i | i | i | i | i | · | · | · | ·
COc1ccc2c(n1)Sc1nc3ccccc3nc1N2 | i | 40* | i | i | i | 501%* | 0.18* | i | 122*
CCc1ccc2[nH]c(O)c(N=NC3=NC(=O)CS3)c2c1 | i | i | i | i | i | · | · | · | ·
Cn1cc(-c2ccno2)c(C(=O)O)n1 | i | i | i | i | i | · | · | · | ·
Cc1ccccc1N1CCN(C2CCCN(C(=O)c3ccnn3C)C2)CC1 (stereo not drawn) | i | i | i | i | i | · | · | · | ·
COC(=O)c1cc(CSC(=N)N)ccc1OCCC(C)C | i | 37* | i | i | i | 200%* | i | i | i
SMILES | MrgX1 PAM | MrgX1 agonist | MrgX1 antagonist | RGS4 inh | RGS4 pot | MrgX1 ag reconf | HEK293 Ca flux | HEK293 Ca counter | HEK293 Ca cntr2
Cc1ccc(-c2ccc(C3C(C#N)=C(N)Oc4n[nH]c(C)c43)o2)cc1 (stereo not drawn) | i | 37* | i | i | i | 129%* | i | i | i
O=S(=O)(NCCc1csc(-c2cccnc2)n1)c1cccs1 | i | i | i | i | i | · | · | · | ·
CN(C)C=Nc1c(Br)cc(Br)c2nonc12 | i | 40* | i | i | i | 162%* | i | i | i
O=[N+]([O-])c1cc(/C=N/Nc2nc3ccccc3[nH]2)c(O)cc1O | i | i | i | i | i | · | · | · | ·
CC(C)/C=C1\CC/C(=C\c2ccc(N(C)C)cc2)C1=O | i | 101* | i | i | i | i | 0.015* | i | 141*
O=C(N/N=C/c1cc([N+](=O)[O-])cc(Br)c1O)C12CC3CCC(CC(C3)C1)C2 | i | 73* | i | i | i | 175%* | i | i | 92*
COc1ccc(C(=O)CSc2nc3ccc([N+](=O)[O-])cc3[nH]2)cc1 | i | i | i | i | i | · | · | · | ·
CC(C)C[C@H]1CN=C(Nc2ccccc2)N1CCc1ccc(F)cc1 | i | 120* | i | · | · | 575%* | i | i | 106*
CCOC(=O)[C@@H]1[C@H]2COc3cc(OC)ccc3[C@@H]2N2C(=O)N(c3ccc(C)cc3)C(=O)[C@@]12C | i | i | i | i | i | · | · | · | ·
O=C(O)c1cnn(-c2nc(-c3cccc(F)c3)cs2)c1C(F)(F)F | i | 48* | i | i | i | 156%* | i | i | i
CN(C)S(=O)(=O)c1ccc(Cl)c(C(=O)Nc2ccc(S(=O)(=O)N3CCOCC3)cc2)c1 | i | i | i | i | i | · | · | · | ·
CCOc1ccc(NC2=NCC(=O)N2CCc2ccccc2)cc1 | i | 27* | i | i | i | 122%* | i | i | i
CC1SC(=Nc2ccccc2)N(S(=O)(=O)c2ccccc2)C1=O (stereo not drawn) | i | i | i | i | i | · | · | · | ·
Oc1cccc(Nc2nc(O)c(/C=C3\C=Nc4ccccc43)s2)c1 | i | 39* | i | · | · | 416%* | i | i | 76*
COc1ccc(C(=O)NNC(=S)NC(=O)c2ccco2)cc1 | i | 84* | i | i | i | 486%* | i | i | 86*
CC(=O)Nc1ccc(NC(=O)CSc2nc3[nH]ncc3c(=O)n2-c2ccccc2)cc1 | i | i | i | i | i | · | · | · | ·
Cc1ccc(C)c2nc3sc(C(=O)N4CCOCC4)c(N)c3cc12 | i | 31* | i | i | i | 284%* | i | i | 82*
CCOC(=O)Cc1csc(NC(=O)c2cccs2)n1 | i | i | i | i | i | · | · | · | ·
